Assay results reported in ChEMBL document CHEMBL4616711, “Discovery of 2,6-Dimethylpiperazines as Allosteric Inhibitors of CPS1” (ACS Med Chem Lett, 2020).
≈ marks a conversion by molar mass, not a printed value.

What was measured:
[1] = biological target: T1, Carbamoyl-phosphate synthase [ammonia], mitochondrial (Homo sapiens, UniProt P31327); test: Allosteric inhibition of His-tagged CPS1 (unknown origin) expressed in baculovirus infected Sf21 insect cells assessed as reduction in ADP level preincubated for 20 mins followed by ATP addition measured after 60 mins by ADP-Glo assay
T1 sequence (P31327 whole entry): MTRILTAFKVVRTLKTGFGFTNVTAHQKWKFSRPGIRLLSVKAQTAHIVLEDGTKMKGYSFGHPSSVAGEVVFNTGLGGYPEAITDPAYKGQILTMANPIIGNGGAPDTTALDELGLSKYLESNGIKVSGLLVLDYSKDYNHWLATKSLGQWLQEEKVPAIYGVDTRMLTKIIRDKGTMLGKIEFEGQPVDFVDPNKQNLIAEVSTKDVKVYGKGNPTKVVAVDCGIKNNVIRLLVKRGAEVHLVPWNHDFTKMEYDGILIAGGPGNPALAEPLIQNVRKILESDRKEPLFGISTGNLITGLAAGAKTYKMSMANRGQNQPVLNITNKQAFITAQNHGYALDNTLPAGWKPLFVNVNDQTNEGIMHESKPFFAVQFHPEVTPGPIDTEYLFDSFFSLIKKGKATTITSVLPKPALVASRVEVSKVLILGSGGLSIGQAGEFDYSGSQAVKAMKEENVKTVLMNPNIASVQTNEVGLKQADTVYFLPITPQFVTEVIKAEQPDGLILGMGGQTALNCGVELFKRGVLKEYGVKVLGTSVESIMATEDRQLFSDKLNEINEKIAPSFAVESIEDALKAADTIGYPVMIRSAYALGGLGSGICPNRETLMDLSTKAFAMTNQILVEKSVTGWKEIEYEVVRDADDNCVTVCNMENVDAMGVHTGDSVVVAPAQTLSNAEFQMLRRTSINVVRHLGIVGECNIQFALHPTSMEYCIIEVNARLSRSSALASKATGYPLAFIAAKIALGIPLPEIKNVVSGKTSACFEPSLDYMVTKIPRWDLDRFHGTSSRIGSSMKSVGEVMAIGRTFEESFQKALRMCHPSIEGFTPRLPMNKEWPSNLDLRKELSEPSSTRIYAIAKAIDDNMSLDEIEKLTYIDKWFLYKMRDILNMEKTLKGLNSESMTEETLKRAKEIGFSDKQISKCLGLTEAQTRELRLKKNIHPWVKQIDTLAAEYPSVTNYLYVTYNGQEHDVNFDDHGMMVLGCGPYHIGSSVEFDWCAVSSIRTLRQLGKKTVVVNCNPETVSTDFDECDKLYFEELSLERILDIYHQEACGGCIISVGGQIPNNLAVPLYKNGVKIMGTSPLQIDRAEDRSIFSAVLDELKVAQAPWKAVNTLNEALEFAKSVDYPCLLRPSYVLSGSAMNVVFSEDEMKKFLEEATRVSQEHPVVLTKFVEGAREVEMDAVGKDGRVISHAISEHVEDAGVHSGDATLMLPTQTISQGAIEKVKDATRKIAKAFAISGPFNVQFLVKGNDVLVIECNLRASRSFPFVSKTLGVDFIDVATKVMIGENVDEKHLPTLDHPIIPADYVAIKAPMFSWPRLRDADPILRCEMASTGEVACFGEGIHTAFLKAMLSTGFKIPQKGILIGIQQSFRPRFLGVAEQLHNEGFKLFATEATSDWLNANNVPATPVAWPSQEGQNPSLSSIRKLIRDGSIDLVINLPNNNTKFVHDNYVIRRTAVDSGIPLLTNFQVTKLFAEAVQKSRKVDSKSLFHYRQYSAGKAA
Summary of the method: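 CPS1 activity read as ADP formation in the presence of inhibitor. IC50 taken as the average of at least two experimental replicates (N = 2).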

[2] = biological target: T1, Carbamoyl-phosphate synthase [ammonia], mitochondrial; test: Inhibition of CPS1 in human pooled hepatocytes assessed as reduction in urea production measured after 16 hrs in presence of NH4Cl by tecan-plate reader analysis; type: cell-based
Summary of the method: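 Primary human hepatocytes given 10 mM NH4Cl together with compound over a concentration series. Urea secreted into the medium measured after 16 h. IC50 derived from the inhibition of urea production.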

[3] = Apparent permeability across apical to basolateral membrane in human Caco2 cells at 5 uM incubated for 2 hrs by LC-MS/MS analysis; type: ADME, cell-based; settings: Caco-2
[4] = Clearance in human pooled hepatocytes assessed per million cells at 1 uM measured up to 120 mins by LC-MS/MS analysis; type: ADME, cell-based, Hepatocyte; settings: read-out: CLH
[5] = Kinetic solubility in Dulbecco's phosphate buffer saline at pH 7.4 by UPLC analysis; type: physicochemical; settings: Dulbecco's phosphate buffered saline, read-out: Kinetic_solubility
[6] = biological target: Multifunctional protein CAD (Homo sapiens, UniProt P27708); test: Inhibition of CAD (unknown origin) CSP2 activity expressed in Escherichia coli BL21 (DE3) preincubated for 20 mins followed by ATP addition measured after 60 mins by ADP-Glo assay
Chain of Multifunctional protein CAD (P27708 whole entry): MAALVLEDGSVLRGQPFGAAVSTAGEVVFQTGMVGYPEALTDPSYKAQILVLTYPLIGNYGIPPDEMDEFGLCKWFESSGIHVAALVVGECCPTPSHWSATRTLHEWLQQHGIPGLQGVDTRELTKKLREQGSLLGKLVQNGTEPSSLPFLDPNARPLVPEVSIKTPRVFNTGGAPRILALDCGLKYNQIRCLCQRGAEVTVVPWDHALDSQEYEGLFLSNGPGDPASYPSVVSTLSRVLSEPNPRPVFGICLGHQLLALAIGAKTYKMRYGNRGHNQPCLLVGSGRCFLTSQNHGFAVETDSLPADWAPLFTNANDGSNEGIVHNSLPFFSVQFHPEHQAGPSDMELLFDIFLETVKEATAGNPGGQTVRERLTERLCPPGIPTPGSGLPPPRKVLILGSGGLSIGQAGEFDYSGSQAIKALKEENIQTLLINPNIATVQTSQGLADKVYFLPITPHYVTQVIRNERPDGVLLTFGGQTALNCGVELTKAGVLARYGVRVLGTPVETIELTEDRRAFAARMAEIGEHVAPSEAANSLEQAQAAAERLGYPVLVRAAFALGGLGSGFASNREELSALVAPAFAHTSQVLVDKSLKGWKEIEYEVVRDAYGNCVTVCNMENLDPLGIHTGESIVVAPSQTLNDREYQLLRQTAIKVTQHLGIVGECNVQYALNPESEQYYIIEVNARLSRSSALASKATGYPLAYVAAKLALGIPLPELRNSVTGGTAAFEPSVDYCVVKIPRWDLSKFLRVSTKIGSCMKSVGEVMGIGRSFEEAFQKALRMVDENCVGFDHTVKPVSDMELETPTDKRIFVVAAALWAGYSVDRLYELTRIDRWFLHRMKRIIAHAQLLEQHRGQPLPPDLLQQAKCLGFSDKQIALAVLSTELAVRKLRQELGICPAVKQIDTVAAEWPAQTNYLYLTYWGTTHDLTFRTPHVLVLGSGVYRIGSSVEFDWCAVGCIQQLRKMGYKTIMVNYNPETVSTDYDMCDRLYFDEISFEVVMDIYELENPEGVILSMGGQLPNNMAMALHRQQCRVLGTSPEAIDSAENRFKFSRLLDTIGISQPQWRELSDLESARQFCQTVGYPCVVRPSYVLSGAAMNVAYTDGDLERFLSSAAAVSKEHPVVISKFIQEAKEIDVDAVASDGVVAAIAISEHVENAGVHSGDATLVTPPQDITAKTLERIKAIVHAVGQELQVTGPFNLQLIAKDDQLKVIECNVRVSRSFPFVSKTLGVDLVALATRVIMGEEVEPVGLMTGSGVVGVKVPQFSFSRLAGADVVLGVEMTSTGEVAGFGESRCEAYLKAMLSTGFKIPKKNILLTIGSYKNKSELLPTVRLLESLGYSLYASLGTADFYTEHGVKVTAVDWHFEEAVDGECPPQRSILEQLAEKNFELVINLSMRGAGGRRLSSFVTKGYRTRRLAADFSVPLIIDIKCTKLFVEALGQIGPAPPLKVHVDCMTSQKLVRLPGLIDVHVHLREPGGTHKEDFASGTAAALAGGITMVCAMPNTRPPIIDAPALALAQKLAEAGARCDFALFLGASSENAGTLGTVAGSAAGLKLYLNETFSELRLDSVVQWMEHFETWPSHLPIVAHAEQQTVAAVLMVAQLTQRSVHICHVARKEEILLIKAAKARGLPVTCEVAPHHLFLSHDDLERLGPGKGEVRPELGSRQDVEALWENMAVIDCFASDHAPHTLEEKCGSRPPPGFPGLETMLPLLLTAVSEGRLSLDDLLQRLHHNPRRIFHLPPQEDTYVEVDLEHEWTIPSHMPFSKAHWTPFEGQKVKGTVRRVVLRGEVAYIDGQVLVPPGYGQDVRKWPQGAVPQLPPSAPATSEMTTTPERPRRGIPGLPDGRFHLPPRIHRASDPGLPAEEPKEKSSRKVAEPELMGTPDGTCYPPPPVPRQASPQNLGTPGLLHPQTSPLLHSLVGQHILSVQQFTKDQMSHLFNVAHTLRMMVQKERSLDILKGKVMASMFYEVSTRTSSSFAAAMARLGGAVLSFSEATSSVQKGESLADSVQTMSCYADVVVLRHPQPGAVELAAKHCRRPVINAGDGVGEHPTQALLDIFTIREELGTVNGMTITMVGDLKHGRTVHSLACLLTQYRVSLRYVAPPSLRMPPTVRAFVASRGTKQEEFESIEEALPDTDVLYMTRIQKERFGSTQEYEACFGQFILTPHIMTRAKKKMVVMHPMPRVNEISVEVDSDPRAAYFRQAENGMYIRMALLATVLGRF

Row | SMILES | IC50 [1] | further results
1 | COc1ccc(C(=O)N2CC3CC2CN3C(=O)c2ccc(OC)cc2F)c(F)c1 | > 66 µM | 
2 | COc1ccc(C(=O)N2[C@H](C)CN(C(=O)c3ccc4[nH]ccc4c3)C[C@H]2C)c(F)c1 | > 66 µM | IC50 [2]: Not Active
3 | COc1ccc(C(=O)N2CC(C)N(C(=O)c3ccc(OC)cc3F)CC2C)c(F)c1 (stereo not drawn) | 11.4 µM | 
4 | COc1ccc(C(=O)N2[C@H](C)CN(C(=O)c3cccc(OC)c3F)C[C@H]2C)c(F)c1 | > 66 µM | 
5 | COc1ccc(C(=O)N2[C@H](C)CN(C(=O)c3ccc4cc(C)[nH]c4c3)C[C@H]2C)c(F)c1 |  | IC50 ([2]; read-out: IC50): 1 µM
6 | COc1ccc(C(=O)N2[C@H](C)CN(C(=O)c3cc(OC)ccc3F)C[C@H]2C)c(F)c1 | > 66 µM | 
7 | COc1ccc(C(=O)N2CCCN(C(=O)c3ccc(OC)cc3F)CC2)c(F)c1 | 18.9 µM | 
8 | COc1ccc(C(=O)N2[C@H](C)CN(C(=O)c3ccc4ccn(C)c4c3)C[C@H]2C)c(F)c1 |  | IC50 [2]: Not Active
9 | Cc1csc(NC(=O)C2CCN(C(=O)N(C)Cc3ccccc3)CC2)n1 | 1.5 µM | hepatocyte CLint at 1 µM [4]: 35 µL/min/1e6 cells
10 | COc1ccc(C(=O)C2CCN(C(=O)c3ccc(OC)cc3F)CC2)c(F)c1 | 21.5 µM | 
11 | COc1ccc(C(=O)N2[C@H](C)CN(C(=O)c3cc(NC(C)=O)ccc3F)C[C@H]2C)c(F)c1 | > 66 µM | 

Second part, led by results:

Row | IC50 [1] | SMILES | further results
12 | 0.066 µM | COc1ccc(C(=O)N2[C@H](C)CN(C(=O)c3ccc4cc[nH]c4c3)C[C@H]2C)c(F)c1 | Papp A→B at 2 h, 5 µM [3]: 123 nm/s; hepatocyte CLint at 1 µM [4]: 8.7 µL/min/1e6 cells; solubility kinetic [5]: 148 µM (≈ 60.6 µg/mL); IC50 [6]: ≥ 100 µM; IC50 ([2]; read-out: IC50): 0.24 µM
13 | 1.3 µM | COc1ccc(C(=O)N2C[C@@H](C)N(C(=O)c3ccc(F)cc3F)[C@H](C)C2)c(F)c1 | 
14 | 0.13 µM | CCOc1ccc(C(=O)N2C[C@@H](C)N(C(=O)c3ccc(OC)cc3F)[C@H](C)C2)c(F)c1 | 
15 | 1.4 µM | COc1ccc(C(=O)N2C[C@@H](C)N(C(=O)c3ccc(OC(C)C)cc3F)[C@H](C)C2)c(F)c1 | 
16 | 0.38 µM | CCOc1ccc(C(=O)N2[C@H](C)CN(C(=O)c3ccc(OC)cc3F)C[C@H]2C)c(F)c1 | 
